Screening data (PubChem BioAssay)
Shown are actives, neighbours in structure and some others; about 4.1% of the full set was active somewhere.
KCNQ1 block – blocks the human KCNQ1 potassium channel. P51787. CHO-K1 KCNQ1, FluxOR thallium flux fluorescence; stronger effect = higher value. B-score at 10 µM. 310,000 compounds, 1.3% hits;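 active means compounds whose thallium flux B-score, printed positive for inhibition, exceeds three library SD while starting fluorescence stays within three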;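 further: channel opened by potassium depolarization with thallium stimulus after 20 min compound exposure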
KCNK9 block – blocks the human KCNK9 two-pore domain potassium channel; B-score at 10 µM; HEK293 KCNK9, FluxOR thallium flux fluorescence; stronger effect = lower value; AID 488922; Q9NPC2; 310,000 compounds, 1.2% hits;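 active means ratio B-score over 3 SD below the library mean, with starting fluorescence within 5 SD of its mean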;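 further: negative B-score means less thallium flux so channel inhibition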
KCNQ1 act – potentiates or activates the human KCNQ1 potassium channel; CHO-K1 KCNQ1, thallium flux FluxOR fluorescence; stronger effect = higher value; B-score at 10 µM; 310,000 compounds, 0.35% hits; AID 2648;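 active means fluorescence ratio B-score, a plate-corrected score, at least three library SD, with initial intensity B-score within 5 SD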
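Assay system: CHO-K1 cells stably expressing KCNQ1; Medium: assay buffer with matched DMSO; Also added: K+/Tl+ depolarizing stimulus; Dosing: single dose; Timing: dye 90 min, compound 20 min, room temperature; Measured by: kinetic FluxOR thallium fluorescence, 10-s 1-Hz baseline, 110-s post-stimulus read; Read-out: peak-minus-minimum fluorescence over initial fluorescence, negative-control normalized, B-scored.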
KCNK3 block – human KCNK3 channel inhibition, primary screen. B-score at 10 µM. 340,000 compounds, 0.84% hits. CHO-KCNK3 thallium flux, FluxOR fluorescence; stronger effect = lower value. O14649. AID 602410;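 active means B-score under library mean minus 4 SD, starting fluorescence ratio at most library mean plus 5 SD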;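 further: more negative B-score means stronger inhibition of thallium flux through KCNK3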
Target sequence (O14649 whole entry, looked up): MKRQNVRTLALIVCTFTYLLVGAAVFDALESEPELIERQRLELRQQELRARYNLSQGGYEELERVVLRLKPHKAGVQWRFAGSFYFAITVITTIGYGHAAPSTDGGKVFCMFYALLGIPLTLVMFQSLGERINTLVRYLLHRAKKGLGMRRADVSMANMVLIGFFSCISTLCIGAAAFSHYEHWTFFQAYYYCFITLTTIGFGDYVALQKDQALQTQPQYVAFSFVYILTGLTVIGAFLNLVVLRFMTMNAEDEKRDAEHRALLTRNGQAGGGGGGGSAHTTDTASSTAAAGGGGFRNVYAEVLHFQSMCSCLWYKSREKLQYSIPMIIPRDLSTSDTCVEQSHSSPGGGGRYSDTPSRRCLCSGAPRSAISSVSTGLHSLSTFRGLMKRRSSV
KCC2 mod – KCC2 (human) Cl- transport modulation; B-score of Tl+ flux slope (higher = more flux/activation; lower = inhibition) at 10 µM; 190,000 compounds, 2.2% hits; KCC2 cells, thallium flux FluoZin-2 fluorescence;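 active means thallium flux slope and its plate-corrected score both differing from the plate sample mean at a set confidence after two filtering rounds, in either direction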;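 further: slope of fluorescence scaled to starting intensity during 10 to 20 s after thallium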
hERG protect – shields human hERG channel from block by proarrhythmic agents | activation (rescue from dofetilide block), less the hit threshold, % at 10 µM | AID 1511 | Q12809 | CHO-hERG, FluxOR thallium flux, dofetilide IC70 present | 310,000 compounds, 0.51% hits;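 active means activation above the mean of controls blocked by dofetilide plus 5 SD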;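 further: thallium influx through hERG after potassium depolarization seen as dye fluorescence rise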
Active calls of the source: *; i = inactive; · = no result given.

SMILES	KCNQ1 block	KCNK9 block	KCNQ1 act	KCNK3 block	KCC2 mod	hERG protect
Cc1sc2ncnc(N3CCC(C(=O)Nc4ccc(Cl)c(Cl)c4)CC3)c2c1C	·	·	·	-10.2*	·	·
COc1ccc(C(=O)NNC(=O)C(=O)Nc2ccc(C)cc2)cc1	i	i	41*	i	·	15.0*
Cc1ccc(-c2nc(CSCC(=O)N3CCN(c4ccccn4)CC3)c(C)o2)cc1	i	i	i	-8.91*	-1.66	-18.2
O=C(COC(=O)c1c2c(nc3ccccc13)/C(=C\c1ccco1)CC2)NC1CCCC1	·	·	·	-9.39*	·	·
COCCNC(=O)C(=O)N/N=C/c1ccc(C(=O)OC)cc1	i	i	i	i	0.391	14.0*
N#CC(=C(O)COC(=O)CCCNC(=O)c1ccc(Cl)cc1)c1nc2ccccc2[nH]1	·	·	·	i	·	·
C/C(=N\NC(N)=O)c1ccc(Cl)s1	i	i	i	i	-0.863	-11.3
Cc1cc(F)ccc1S(=O)(=O)Nc1ccccc1C(=O)NC1CCN(Cc2ccccc2)CC1	·	·	·	i	·	·
CC(=O)c1cccc(NC(=O)C(C)OC(=O)C2CCC2)c1 (centres undefined)	i	i	i	i	·	-4.0
Cc1nnc(NC(=O)CN2CCN(Cc3ccc(F)cc3Cl)CC2)s1	i	i	i	i	·	6.3*
O=C(CSc1n[nH]c(-c2cccs2)n1)NCCc1ccccc1	i	i	i	i	·	-9.3
CC(C)(C)OC(=O)N(CCc1ccccc1)Cc1cccc(OCc2cccc(NC(=O)C3CCCC3)c2)c1	·	·	·	i	·	·
COc1ccc(-c2cc(C(F)(F)F)n3ncc(C(=O)Nc4c(C)n(C)n(-c5ccccc5)c4=O)c3n2)cc1	i	i	i	·	·	-9.0
O=C1c2cccc3c([N+](=O)[O-])ccc(c23)C(=O)N1O	8*	i	i	i	·	-23.0
Cc1ccc(NC(=S)NCC(C)CSc2ccc(Cl)cc2)cc1 (centres undefined)	8*	i	i	i	0.00412	-9.6
CCSc1cc(N2CC(C)OC(C)C2)nc(-c2ccccc2Cl)n1 (centres undefined)	i	i	i	-9.13*	0.968	0.9
Cc1ccc(OCC(=O)NC2CCS(=O)(=O)C2)c(C)c1 (centres undefined)	i	i	i	i	·	-7.2
Cc1cc(NC(=O)/C(C#N)=C\c2ccc(-c3ccc(SC(F)F)cc3)o2)n(-c2ccccc2)n1	·	·	·	i	·	·
Cc1ccc(S(N)(=O)=O)cc1NC(=O)C(c1ccccc1)c1ccccc1	i	i	i	i	·	-0.4
O=C(NC(=S)Nc1ccccc1F)c1ccc(Br)o1	i	i	77*	i	i	31.6*
O=C(N/N=C/c1sc(N2CCOCC2)nc1-c1ccccc1)c1cccc(S(=O)(=O)N2CCCC2)c1	6*	i	i	i	-1.25	-9.1
CCN(CC)S(=O)(=O)c1ccc2c(c1)nc(-c1ccccn1)n2C	i	i	i	i	·	-4.1
CCOc1cccc2sc(N(CCN(C)C)C(=O)c3cc4ccccc4cc3OC)nc12	9*	i	i	i	·	-10.9
CC1(C)Cc2c(c(N3CCOCC3)nc3snc(Br)c23)CO1	i	i	i	i	-0.0478	-5.7
O=S(=O)(c1cccc2nsnc12)N1CCN(C/C=C/c2ccccc2)CC1	i	i	i	i	-0.871	-11.9
SMILES	KCNQ1 block	KCNK9 block	KCNQ1 act	KCNK3 block	KCC2 mod	hERG protect
COc1ccccc1C1CCN(C(=O)c2ccc(C(C)(C)C)cc2)CC1	i	i	i	i	·	-0.1
CC1CN(c2oc(Cc3cccc4ccccc34)nc2C#N)CC(C)O1 (centres undefined)	i	i	i	i	·	-14.1
O=C(c1cc(C2CC2)nn1-c1ccccc1)N1CCN(Cc2c(F)cccc2Cl)CC1	·	·	·	i	·	·
O=[N+]([O-])c1ccc(N2CCC(=NOCc3ccc(Cl)cc3)CC2)cc1	6*	i	i	i	-0.563	-17.7
CC1(C)CC(=O)C=C(c2cccc3c2oc2ccccc23)C1	6*	i	i	i	·	-7.6
COc1ccc(NC(=O)Nc2ccc([N+](=O)[O-])cc2)cn1	8*	i	i	i	·	-8.3
Cc1ccc(C(=O)OCC(=O)Nc2cc(C(C)(C)C)no2)c(C)c1	·	·	·	i	·	·
CCCc1nn2c(=O)c(C(c3cccc(Cl)c3)c3c(O)nc4sc(CCC)nn4c3=O)c(O)nc2s1	i	i	i	i	1.06	6.1*
Cc1cc(O)c(-c2cc(C(=O)Nc3ccc(S(=O)(=O)N4CCOCC4)cc3)[nH]n2)cc1C	i	i	i	i	·	-1.6
COc1cc(C(=O)NC(=S)Nc2ccc(Cl)cn2)cc(OC)c1OC	i	i	i	i	·	-4.7
CCN1CCc2c(sc(NC(=O)c3ccc(S(=O)(=O)N(C)c4ccccc4)cc3)c2C(=O)NC)C1	21*	i	i	i	·	-22.4
O=C(Nc1cccc([N+](=O)[O-])c1)Nc1cccc([N+](=O)[O-])c1	8*	i	i	i	0.725	-21.9
CC1=NN(/C(=N\c2nnc(C)s2)Nc2ccc(C(C)(C)C)cc2)[C@H](c2ccc(C)cc2)S1	8*	i	i	i	-0.364	-4.6
Cc1cccc(NC(=S)NNC(=O)c2csc3c2CCC(C)C3)c1 (centres undefined)	i	i	20*	i	25.1*	-0.8
CCN(CC(=O)NCc1cccs1)S(=O)(=O)c1cccc(Br)c1	·	·	·	i	·	·
Cc1ccc(C)c(NC(=S)NNC(=O)c2ccco2)c1	i	i	i	i	-0.077	-7.1
CSc1ccccc1C(=O)OCC(=O)Nc1ccc(N2CCOCC2)cc1	·	·	·	i	·	·
Cc1cc(C)cc(C(=O)/C=C2\NC(=O)CS2)c1	i	i	i	i	6.44*	4.0
CCN(CC)c1ccc(C(=C2C=CC(=[N+](CC)CC)C=C2)c2ccccc2)cc1	·	·	·	i	·	·
CC(C)N(Cc1ccccc1)C(=O)CN1C(=O)NC2(CCOc3ccccc32)C1=O (centres undefined)	·	·	·	i	·	·
O=C(Nc1ncc(Br)s1)C(Cc1ccccc1)n1cccc1 (centres undefined)	i	i	31*	i	·	11.1*
CN(Cc1ccccc1F)c1nc(-c2cccs2)nc2ccccc12	6*	-8.02*	i	i	0.362	-18.5
Cc1ccc(S(=O)(=O)N(C)C)cc1NC(=S)NC(C)CCCC(C)C (centres undefined)	i	i	i	i	-0.564	6.6*
CC1CCC(C(C)C)C(OC(=O)C[n+]2cc(-c3ccc(Cl)cc3)n3c2CCCCC3)C1 (centres undefined)	6*	i	i	-9.79*	0.101	-25.4
